# Source: BindingDB's records for doi:10.1021/jm00165a017 (Abbott Laboratories, 1990)
# pIC50: −log10 of the molar value.
# Molecular target: T1, Polyunsaturated fatty acid 5-lipoxygenase (Rattus norvegicus, UniProt P12527)
# T1 sequence (P12527 whole entry): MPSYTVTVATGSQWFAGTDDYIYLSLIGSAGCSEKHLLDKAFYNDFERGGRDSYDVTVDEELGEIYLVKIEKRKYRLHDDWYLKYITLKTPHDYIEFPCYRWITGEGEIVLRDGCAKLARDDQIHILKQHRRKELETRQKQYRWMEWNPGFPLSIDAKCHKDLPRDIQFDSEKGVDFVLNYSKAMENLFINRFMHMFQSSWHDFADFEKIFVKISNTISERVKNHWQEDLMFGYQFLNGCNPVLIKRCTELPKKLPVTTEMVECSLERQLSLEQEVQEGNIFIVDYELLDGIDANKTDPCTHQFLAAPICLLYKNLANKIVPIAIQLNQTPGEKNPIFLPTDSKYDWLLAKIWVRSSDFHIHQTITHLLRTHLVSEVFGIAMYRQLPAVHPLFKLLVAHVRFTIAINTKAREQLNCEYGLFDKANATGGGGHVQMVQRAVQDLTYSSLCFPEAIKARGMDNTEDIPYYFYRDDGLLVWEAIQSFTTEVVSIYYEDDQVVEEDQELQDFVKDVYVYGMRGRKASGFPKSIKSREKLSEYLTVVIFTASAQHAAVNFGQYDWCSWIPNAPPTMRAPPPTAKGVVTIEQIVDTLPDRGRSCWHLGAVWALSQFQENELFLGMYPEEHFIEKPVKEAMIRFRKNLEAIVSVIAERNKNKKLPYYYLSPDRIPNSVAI
# Assay: In vitro inhibitory activity against 5-lipoxygenase in rat basophilic leukemia cells(RBL-1)
# Procedure, shortened: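 Enzyme source: sonicated lysate of trypsin-harvested adherent RBL-1 cells (3.0 × 10^7 cells/mL in 10 mM BES, 10 mM PIPES, 1 mM EDTA, pH 6.8), 20000g 20-min supernatant. Compounds in DMSO preincubated with enzyme 20 min at 37 °C in buffer with 0.7 mM CaCl2, 100 mM NaCl. Radiolabelled 5-HETE counted after chromatography, corrected via [3H]5-HETE recovery.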
smiles,measurement,value
CC(C)Cc1ccc(C(Cc2ccccc2)C(=O)N(C)O)cc1 (stereo unspecified),pIC50,5.82
